# Measurements as given in ChEMBL document CHEMBL3763045, “Design, Synthesis, and Pharmacological Evaluation of Novel N-Acylhydrazone Derivatives as Potent Histone Deacetylase 6/8 Dual Inhibitors” (J Med Chem, 2016).
# Calls of active or inactive are those of the source. No cut-off for these calls is given here.
# Experiments:
# [1] = Chemical stability of the compound in acidic buffer assessed as compound recovery at pH 2 after 4 hrs by HPLC-PDA analysis; format: physicochemical; details: buffer, pH 2, 4 h
# Outline: (§1)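 Compounds stirred in pH 7.4 or pH 2 buffer at 37 °C for 240 min; percentage of compound recovered followed over time (30 min and 4 h points). Triplicate runs, values averaged.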
# HepG2 [2] = assay: Effect on cell cycle distribution in human HepG2 cells assessed as accumulation at SubG1 phase at 5 to 10 uM after 24 to 48 hrs by propidium iodide staining-based flow cytometry; format: functional
# Outline: (§2)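 Cell cycle of HepG2 cells by flow cytometry after 5 or 10 µM for 24 and 48 h, giving SubG1, G0/G1, S and G2/M fractions. ANOVA with Tukey's post-test against control.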
# HepG2 [3] = assay: Antiproliferative activity against human HepG2 cells assessed as reduction in cell viability at 40 uM after 48 hrs by MTS assay; format: functional, cell-based
# HepG2 [4] = assay: Effect on cell cycle distribution in human HepG2 cells assessed as decrease in S phase at 5 to 10 uM after 24 to 48 hrs by propidium iodide staining-based flow cytometry; format: functional; outline: as §2
# [5] = Chemical stability of the compound in acidic buffer assessed as compound hydrolysis at pH 2 measured for 240 mins by HPLC-PDA analysis; format: physicochemical; details: pH 2, 4 h; outline: as §1
# [6] = Aqueous solubility of the compound in buffer at pH 7.4 after 24 hrs by spectrophotometric method; format: physicochemical
# Outline: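 Water solubility in pH 7.4 buffer, measured spectrophotometrically by the method of Schneider and coworkers.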
# Histone deacetylase 2 = Histone deacetylase 2 (Homo sapiens, UniProt Q92769); assay: Inhibition of recombinant human HDAC2 by fluorimetry
# Histone deacetylase 2, sequence (Q92769 whole entry): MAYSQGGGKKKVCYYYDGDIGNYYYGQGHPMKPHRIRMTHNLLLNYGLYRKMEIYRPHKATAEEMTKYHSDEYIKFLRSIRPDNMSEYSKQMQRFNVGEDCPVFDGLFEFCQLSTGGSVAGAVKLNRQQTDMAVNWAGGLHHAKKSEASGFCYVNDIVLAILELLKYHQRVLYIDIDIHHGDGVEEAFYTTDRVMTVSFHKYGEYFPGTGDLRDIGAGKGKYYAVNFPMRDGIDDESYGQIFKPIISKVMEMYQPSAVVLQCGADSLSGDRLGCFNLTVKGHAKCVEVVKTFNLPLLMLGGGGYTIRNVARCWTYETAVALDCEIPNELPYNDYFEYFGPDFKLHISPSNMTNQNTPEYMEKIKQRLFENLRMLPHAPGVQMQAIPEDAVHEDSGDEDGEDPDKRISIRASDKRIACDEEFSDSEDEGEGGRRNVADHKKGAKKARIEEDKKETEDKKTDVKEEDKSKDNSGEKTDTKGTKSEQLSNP
# [7] = Chemical stability of the compound in acidic buffer assessed as compound recovery at pH 2 after 30 mins by HPLC-PDA analysis; format: physicochemical; outline: as §1
# HT-144 = assay: Antiproliferative activity against human HT144 cells assessed as reduction in cell viability at 40 uM after 48 hrs by MTS assay; format: functional, cell-based
# Histone deacetylase 8 = target: T1, Histone deacetylase 8 (Homo sapiens, UniProt Q9BY41); assay: Inhibition of recombinant human HDAC8 by fluorimetry
# T1 sequence (Q9BY41 whole entry): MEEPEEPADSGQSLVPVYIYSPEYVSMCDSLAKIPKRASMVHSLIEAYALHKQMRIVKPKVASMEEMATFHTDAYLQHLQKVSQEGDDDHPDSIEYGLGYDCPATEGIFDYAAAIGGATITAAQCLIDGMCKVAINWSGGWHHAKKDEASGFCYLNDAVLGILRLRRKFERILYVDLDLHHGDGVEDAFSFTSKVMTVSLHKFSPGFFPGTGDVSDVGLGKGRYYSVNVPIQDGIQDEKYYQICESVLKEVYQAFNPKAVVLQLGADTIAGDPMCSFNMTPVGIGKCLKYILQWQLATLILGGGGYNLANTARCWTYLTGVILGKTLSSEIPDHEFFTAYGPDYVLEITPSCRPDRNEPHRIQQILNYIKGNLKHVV
# HepG2 [8] = assay: Effect on cell cycle distribution in human HepG2 cells assessed as decrease in G0/G1 phase at 5 to 10 uM after 24 to 48 hrs by propidium iodide staining-based flow cytometry; format: functional; outline: as §2
# HepG2 [9] = assay: Induction of apoptosis in human HepG2 cells at 5 to 10 uM after 24 hrs by TUNEL assay; format: functional, cell-based
# Outline: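 HepG2 cells treated 24 h (5 and 10 µM for TUNEL, 5 µM for caspase 3/7). Apoptosis scored by flow cytometry as TUNEL-positive frequency and as cells with activated caspase 3/7. Doxorubicin positive control; ANOVA with Tukey's post-test.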
# [10] = Antiproliferative activity against human HT144 cells assessed as reduction in cell viability after 48 hrs by MTS assay; format: functional, cell-based; details: HT-144, 48 h
# Histone deacetylase 1 = Histone deacetylase 1 (Homo sapiens, UniProt Q13547); assay: Inhibition of recombinant human HDAC1 by fluorimetry
# Histone deacetylase 1, sequence (Q13547 whole entry): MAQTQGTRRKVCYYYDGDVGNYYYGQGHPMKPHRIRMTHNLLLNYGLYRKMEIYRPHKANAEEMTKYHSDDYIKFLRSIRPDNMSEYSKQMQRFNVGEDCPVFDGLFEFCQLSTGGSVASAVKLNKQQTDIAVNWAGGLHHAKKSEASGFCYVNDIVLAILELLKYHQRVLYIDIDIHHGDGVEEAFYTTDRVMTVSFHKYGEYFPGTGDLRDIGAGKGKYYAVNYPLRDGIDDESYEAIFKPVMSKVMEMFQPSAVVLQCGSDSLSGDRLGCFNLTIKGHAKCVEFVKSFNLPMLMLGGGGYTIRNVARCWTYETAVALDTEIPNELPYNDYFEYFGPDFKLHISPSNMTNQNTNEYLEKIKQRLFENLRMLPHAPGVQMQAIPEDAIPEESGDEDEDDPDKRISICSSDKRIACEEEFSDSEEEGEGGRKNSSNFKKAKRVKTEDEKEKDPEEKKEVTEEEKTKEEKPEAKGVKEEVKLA
# [11] = Chemical stability of compound in phosphate dibasic buffer assessed as compound degradation at pH 7.4 by HPLC-PDA analysis; format: physicochemical; details: read-out: Drug degradation; outline: as §1
# HepG2 [12] = assay: Antiproliferative activity against human HepG2 cells assessed as reduction in cell viability after 48 hrs by MTS assay; format: functional, cell-based; details: HepG2, 48 h
# MCF7 = assay: Antiproliferative activity against human MCF7 cells assessed as reduction in cell viability at 40 uM after 48 hrs by MTS assay; format: functional, cell-based
# Outline: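 MCF-7 cells exposed at 40 µM for 48 h, viability by MTS; ANOVA with Tukey's post-test against control.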
# [13] = target: T2, Protein deacetylase HDAC6 (Homo sapiens, UniProt Q9UBN7); assay: Inhibition of recombinant human HDAC6 by fluorimetry
# T2 sequence (Q9UBN7 whole entry): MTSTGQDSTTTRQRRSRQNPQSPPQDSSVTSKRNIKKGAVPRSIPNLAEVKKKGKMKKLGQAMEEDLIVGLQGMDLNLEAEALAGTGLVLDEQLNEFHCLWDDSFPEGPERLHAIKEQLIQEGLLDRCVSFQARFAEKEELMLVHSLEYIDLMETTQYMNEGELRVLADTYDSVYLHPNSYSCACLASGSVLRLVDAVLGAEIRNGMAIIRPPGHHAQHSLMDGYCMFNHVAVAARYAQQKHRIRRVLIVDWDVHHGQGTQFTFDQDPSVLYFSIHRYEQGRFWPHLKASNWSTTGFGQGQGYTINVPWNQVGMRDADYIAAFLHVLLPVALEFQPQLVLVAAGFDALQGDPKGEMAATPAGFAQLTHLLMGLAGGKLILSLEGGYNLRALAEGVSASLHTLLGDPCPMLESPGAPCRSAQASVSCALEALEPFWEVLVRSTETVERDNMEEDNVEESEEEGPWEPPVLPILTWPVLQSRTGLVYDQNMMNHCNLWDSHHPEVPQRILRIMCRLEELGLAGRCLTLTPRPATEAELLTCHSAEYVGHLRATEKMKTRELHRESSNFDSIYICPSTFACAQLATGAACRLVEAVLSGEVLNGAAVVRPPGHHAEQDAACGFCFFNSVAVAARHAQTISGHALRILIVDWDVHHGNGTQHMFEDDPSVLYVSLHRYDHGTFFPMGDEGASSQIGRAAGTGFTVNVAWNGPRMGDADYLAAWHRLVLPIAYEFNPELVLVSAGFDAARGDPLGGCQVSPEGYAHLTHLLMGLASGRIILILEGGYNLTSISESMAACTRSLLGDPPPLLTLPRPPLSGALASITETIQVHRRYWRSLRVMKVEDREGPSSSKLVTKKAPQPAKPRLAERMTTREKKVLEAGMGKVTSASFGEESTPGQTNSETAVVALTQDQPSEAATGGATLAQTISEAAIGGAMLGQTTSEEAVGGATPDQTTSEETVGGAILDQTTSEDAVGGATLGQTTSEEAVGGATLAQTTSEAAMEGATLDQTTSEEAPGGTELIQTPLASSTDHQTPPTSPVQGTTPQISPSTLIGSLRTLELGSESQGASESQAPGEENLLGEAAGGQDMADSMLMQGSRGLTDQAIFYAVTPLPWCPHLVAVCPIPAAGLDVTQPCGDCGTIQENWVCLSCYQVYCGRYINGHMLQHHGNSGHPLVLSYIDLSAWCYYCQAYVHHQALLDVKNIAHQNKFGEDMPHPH
# Histone deacetylase = assay: Inhibition of HDAC in rat liver by fluorimetry
# Outline: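 Rat liver HDAC IC50 from a six-point enzyme assay, three-fold serial dilution starting at 3 µM or 1 µM depending on compound; mean of two experiments ± SD.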
# [14] = target: Histone deacetylase (Rattus norvegicus) (UniProt Q6P6W3+Q99P99+Q99P96+Q4QQW4+Q99P97+Q5RJZ2+B1WBY8); assay: Inhibition of HDAC in rat liver at 1 uM by fluorimetry
# Outline: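 Rat liver HDAC preparation, non-selective enzyme assay, test compounds at 1 µM; % inhibition is the mean of two experiments.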
# [15] = Ionization constant, pKa of the compound in buffer measured over 3 hrs by UV spectrometry; format: physicochemical
# Calu-1 = assay: Inhibition of cell migration in human Calu1 cells at 15 and 30 nM after 48 hrs by scratch test; format: functional, cell-based
# Outline: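 Calu-1 migration by scratch test after 48 h treatment. DMSO vehicle control; one representative of three independent experiments.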
# [16] = target: T3, Protein deacetylase HDAC6 (Homo sapiens) (UniProt Q9UBN7); assay: Inhibition of HDAC6 in human Calu1 cells assessed as induction of tubulin acetylation at 15 to 54 nM after 24 hrs by Western blotting analysis; format: cell-based; details: Calu-1
# T3 sequence (whole entry): T2 sequence (Q9UBN7 whole entry)
# Outline: (§3)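 Calu-1 and A549 cells treated 24 h, acetylated tubulin detected by western blot with GAPDH as loading control. DMSO vehicle control; one representative of three independent experiments.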
# HepG2 [17] = assay: Effect on cell cycle distribution in human HepG2 cells assessed as accumulation at G2/M phase at 5 uM after 24 and 48 hrs by propidium iodide staining-based flow cytometry; format: functional; outline: as §2
# [18] = Lipophilicity, logD of the compound at pH 7.4 after 4 hrs; format: physicochemical; details: buffer
# [19] = target: T3, Protein deacetylase HDAC6 (Homo sapiens); assay: Inhibition of HDAC6 in human A549 cells assessed as induction of tubulin acetylation at 15 to 54 nM after 24 hrs by Western blotting analysis; format: cell-based; outline: as §3
SMILES,Activity (HepG2 [3]),solubility at 24 h [6],IC50 (Histone deacetylase 2),Activity (HT-144),IC50 (Histone deacetylase 8),IC50 (Histone deacetylase 1),Activity (MCF7),IC50 [13],inhibition [14],other results
C/C(=N\NC(=O)c1ccc(N(C)C)cc1)c1ccc(C(=O)NO)cc1,Active,6.2 µM,> 3000 nM,Active,110 nM,> 3000 nM,Active,56 nM,–,"Stability [1]: Unstable; Activity (HepG2 [2]): Active; Activity (HepG2 [4]): Active; Stability [5]: Unstable; remaining at 0.5 h ([7]; acidic buffer, pH 2, read-out: Drug recovery): 6%; Activity (HepG2 [8]): Active; Activity (HepG2 [9]): Active; IC50 [10]: 20000 nM; degraded [11]: > 15%; IC50 (HepG2 [12]): 11500 nM"
COC(=O)c1ccc(/C=N/NC(=O)c2ccc(N(C)C)cc2)cc1,–,1.7 µM,–,–,–,–,–,–,–,–
CN(C)c1ccc(C(=O)N/N=C/c2cccc(C(=O)O)c2)cc1,–,> 70 µM,–,–,–,–,–,–,–,–
CN(C)c1ccc(C(=O)N/N=C/c2cccc(C(=O)NO)c2)cc1,Active,> 67 µM,> 10000 nM,Active,2200 nM,> 10000 nM,Active,390 nM,66%,IC50 (Histone deacetylase): 1200 nM
CN(C)c1ccc(C(=O)N/N=C/c2ccc(C(=O)NO)cc2)cc1,Active,15 µM,> 3000 nM,Active,230 nM,> 3000 nM,Active,15 nM,90.4%,IC50 (Histone deacetylase): 21 nM; Activity (HepG2 [2]): Active; Activity (HepG2 [4]): Active; Stability [5]: Unstable; pKa at 3 h [15]: 8.1; inhibition (Calu-1): Active; inhibition [16]: Active; Activity (HepG2 [17]): Active; logD at 4 h [18]: 0.68; Activity (HepG2 [8]): Active; IC50 [10]: 21200 nM; degraded [11]: > 15%; inhibition [19]: Active; IC50 (HepG2 [12]): 9480 nM
COC(=O)c1ccc(/C=N/N(C)C(=O)c2ccc(N(C)C)cc2)cc1,–,1.4 µM,–,–,–,–,–,–,–,–
CN(C)c1ccc(C(=O)N/N=C/c2ccc(C(=O)O)cc2)cc1,–,> 77 µM,–,–,–,–,–,–,-9.1%,–
C/C(=N\N(C)C(=O)c1ccc(N(C)C)cc1)c1ccc(C(=O)NO)cc1,Active,122 µM,> 3000 nM,Active,54 nM,> 3000 nM,Active,97 nM,–,"Stability [5]: Unstable; Stability ([7]; buffer, pH 2, 0.5 h): Unstable; IC50 [10]: 51600 nM; degraded [11]: > 15%; IC50 (HepG2 [12]): 30300 nM"
CN(/N=C/c1cccc(C(=O)O)c1)C(=O)c1ccc(N(C)C)cc1,–,> 67 µM,–,–,–,–,–,–,-5.8%,–
COC(=O)c1cccc(/C=N/N(C)C(=O)c2ccc(N(C)C)cc2)c1,–,8.2 µM,–,–,–,–,–,–,–,–
COC(=O)c1cccc(/C=N/NC(=O)c2ccc(N(C)C)cc2)c1,–,3.7 µM,–,–,–,–,–,–,-4.6%,–
CN(/N=C/c1ccc(C(=O)O)cc1)C(=O)c1ccc(N(C)C)cc1,–,> 67 µM,–,–,–,–,–,–,-8.7%,–
CN(/N=C/c1cccc(C(=O)NO)c1)C(=O)c1ccc(N(C)C)cc1,Active,> 70 µM,> 10000 nM,Active,2000 nM,> 10000 nM,Active,2500 nM,33.4%,–
